Experimental data collected from several papers.
Each line is one published result; the experiments were not run side by side.
HTR2A: 5-hydroxytryptamine receptor 2A (HTR2A, Homo sapiens, UniProt P28223)
PPO3: PPO3 (Agaricus bisporus, UniProt C7FF04)

CCOC(=O)Cc1c2c3c(cc(OC)c(OC)c3c3cc(OC)c(OC)cc13)CCN2C — inhibition (HTR2A; ligand displacement; radioligand; 10 µM): 17%
c1cncc([C@@H]2CCCN2)c1 — inhibition (HTR2A; ligand displacement; 50 µM): -7.27%
COc1cc(/C=C/C(=O)O)ccc1OCc1cn(CC(=O)NCCc2ccccc2)nn1 — inhibition (PPO3; enzyme activity; inhibitor; 40 µM): 10.4%
CN1CCC[C@H]1c1cccnc1 — inhibition (Kappa-type opioid receptor (OPRK1, Homo sapiens, UniProt P41145); ligand displacement; 50 µM): -10.9%
COc1cc(/C=C/C(=O)O)ccc1OCc1cn(CC(=O)Nc2ccc([N+](=O)[O-])cc2)nn1 — inhibition (PPO3; enzyme activity; inhibitor; 40 µM): 14%
CC(C)CC(=O)OC[C@H]1O[C@@](C#N)(c2ccc3c(N)ncnn23)[C@H](O)[C@@H]1O — inhibition (Adenosine receptor A2a (ADORA2A, Homo sapiens, UniProt P29274); cell-free assay; 20 µM): 13%
COc1cc2c(cc1OC)-c1c(OC)c(OC)cc3c1[C@H](C2)N(C)CC3 (racemic) — inhibition (HTR2A; ligand displacement; radioligand; 10 µM): 34%
COc1cc(/C=C/C(=O)O)ccc1OCc1cn(CC(=O)Nc2ccccc2)nn1 — inhibition (PPO3; enzyme activity; inhibitor; 40 µM): 10.4%
COc1cc2c3c(c1OC)-c1c(OC)ccc(O)c1CC3N(C)CC2 (stereo not drawn) — inhibition (HTR2A; ligand displacement; radioligand; 10 µM): 36%
CC[C@H](C)[C@@H](C(=O)N1CCC[C@H]1c1nccs1)N(C)C(=O)[C@H](CC(C)C)N(C)C(=O)[C@H](Cc1ccc(OC)cc1)N(C)C(=O)/C=C(\C)OC — inhibition (Cannabinoid receptor 1 (CNR1, Homo sapiens, UniProt P21554); β-arrestin recruitment; antagonist; 20 µM): 53%
COc1cc(/C=C/C(=O)O)ccc1OCc1cn(CC(=O)Nc2ccc([N+](=O)[O-])cc2C)nn1 — inhibition (PPO3; enzyme activity; inhibitor; 40 µM): 44.9%
COc1cc2c3c(c1OC)-c1c(OC)ccc(Cl)c1CC3N(C)CC2 (racemic) — inhibition (HTR2A; ligand displacement; radioligand; 10 µM): 70%
